# From ChEMBL document CHEMBL5058577, “EUbOPEN Chemogenomics Library 2 (Multiplex)” (2022)
# Tested on: HEK-293T
# Experiment: Multiplex assay against HEK293T
# Format: toxicity, cell-based
# Conditions: human
# Outline: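 Hoechst33342, BioTracker Green Microtubule Cytoskeleton Dye, MitoTracker Red and Annexin V Alexa Fluor 680 were added to live cells at seeding, and imaging on a CQ1 microscope at 37°C and 5% CO2 followed compound addition. Gating by CellPathfinder machine learning separated cells into Hoechst high-intensity objects or normal cells, then normal cells into healthy, pyknosed or fragmented nuclei, then pyknosed cells into mitotic or apoptotic. Per cents of healthy-nucleus cells are reported for the tubulin, mitochondrial-mass and membrane-permeability phenotypes.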
# [1] = 12 h, 1 µM, compound concentration 1 uM, replicate 1
# [2] = 12 h, 1 µM, compound concentration 1 uM, replicate 2
# [3] = 12 h, 10 µM, compound concentration 10 uM, replicate 1
# [4] = 12 h, 10 µM, compound concentration 10 uM, replicate 2
# [5] = 24 h, 1 µM, compound concentration 1 uM, replicate 1
# [6] = 24 h, 1 µM, compound concentration 1 uM, replicate 2
# [7] = 24 h, 10 µM, compound concentration 10 uM, replicate 1
# [8] = 24 h, 10 µM, compound concentration 10 uM, replicate 2
# [9] = 48 h, 1 µM, compound concentration 1 uM, replicate 1
# [10] = 48 h, 1 µM, compound concentration 1 uM, replicate 2
# [11] = 48 h, 10 µM, compound concentration 10 uM, replicate 1
# [12] = 48 h, 10 µM, compound concentration 10 uM, replicate 2
compound,measurement,setting,value
CCCCC1=NC2(CCCC2)C(=O)N1Cc1ccc(-c2ccccc2-c2nnn[nH]2)cc1 [IRBESARTAN],Population Apoptotic (%),[1],24%
same,Population Fragmented Nuclei (%),[1],9%
same,Population Healthy Nuclei (%),[1],79%
same,Population Hoechst High Intensity Objects (%),[1],9%
same,Population Membrane Permeable-Phenotype (%),[1],0%
same,Population Mitochondria Different-Phenotype (%),[1],34%
same,Population Mitotic Cells (%),[1],75%
same,Population Normal (%),[1],91%
same,Population Pyknosed Nuclei (%),[1],10%
same,Population Tubulin-Different-Phenotype (%),[1],17%
same,Total Cell Count,[1],500
same,Population Apoptotic (%),[2],28%
same,Population Fragmented Nuclei (%),[2],8%
same,Population Healthy Nuclei (%),[2],78%
same,Population Hoechst High Intensity Objects (%),[2],4%
same,Population Mitochondria Different-Phenotype (%),[2],63%
same,Population Mitotic Cells (%),[2],71%
same,Population Normal (%),[2],95%
same,Population Pyknosed Nuclei (%),[2],12%
same,Population Tubulin-Different-Phenotype (%),[2],20%
same,Total Cell Count,[2],353
same,Population Apoptotic (%),[3],50%
same,Population Fragmented Nuclei (%),[3],7%
same,Population Healthy Nuclei (%),[3],70%
same,Population Hoechst High Intensity Objects (%),[3],5%
same,Population Membrane Permeable-Phenotype (%),[3],2%
same,Population Mitochondria Different-Phenotype (%),[3],46%
same,Population Mitotic Cells (%),[3],50%
same,Population Normal (%),[3],94%
same,Population Pyknosed Nuclei (%),[3],22%
same,Population Tubulin-Different-Phenotype (%),[3],50%
same,Total Cell Count,[3],219
same,Population Apoptotic (%),[4],56%
same,Population Fragmented Nuclei (%),[4],6%
same,Population Healthy Nuclei (%),[4],78%
same,Population Hoechst High Intensity Objects (%),[4],13%
same,Population Membrane Permeable-Phenotype (%),[4],0%
same,Population Mitochondria Different-Phenotype (%),[4],66%
same,Population Mitotic Cells (%),[4],43%
same,Population Normal (%),[4],86%
same,Population Pyknosed Nuclei (%),[4],15%
same,Population Tubulin-Different-Phenotype (%),[4],33%
same,Total Cell Count,[4],351
same,Population Apoptotic (%),[5],31%
same,Population Fragmented Nuclei (%),[5],9%
same,Population Healthy Nuclei (%),[5],79%
same,Population Hoechst High Intensity Objects (%),[5],4%
same,Population Membrane Permeable-Phenotype (%),[5],0%
same,Population Mitochondria Different-Phenotype (%),[5],24%
same,Population Mitotic Cells (%),[5],68%
same,Population Normal (%),[5],95%
same,Population Pyknosed Nuclei (%),[5],10%
same,Population Tubulin-Different-Phenotype (%),[5],15%
same,Total Cell Count,[5],625
same,Population Apoptotic (%),[6],34%
same,Population Healthy Nuclei (%),[6],80%
same,Population Hoechst High Intensity Objects (%),[6],7%
same,Population Mitochondria Different-Phenotype (%),[6],45%
same,Population Mitotic Cells (%),[6],65%
same,Population Normal (%),[6],92%
same,Population Pyknosed Nuclei (%),[6],9%
same,Population Tubulin-Different-Phenotype (%),[6],14%
same,Total Cell Count,[6],456
same,Population Apoptotic (%),[7],27%
same,Population Fragmented Nuclei (%),[7],6%
same,Population Healthy Nuclei (%),[7],77%
same,Population Hoechst High Intensity Objects (%),[7],3%
same,Population Membrane Permeable-Phenotype (%),[7],1%
same,Population Mitochondria Different-Phenotype (%),[7],37%
same,Population Mitotic Cells (%),[7],72%
same,Population Normal (%),[7],96%
same,Population Pyknosed Nuclei (%),[7],15%
same,Population Tubulin-Different-Phenotype (%),[7],32%
same,Total Cell Count,[7],287
same,Population Apoptotic (%),[8],41%
same,Population Fragmented Nuclei (%),[8],11%
same,Population Hoechst High Intensity Objects (%),[8],10%
same,Population Membrane Permeable-Phenotype (%),[8],0%
same,Population Mitochondria Different-Phenotype (%),[8],49%
same,Population Mitotic Cells (%),[8],58%
same,Population Normal (%),[8],89%
same,Population Pyknosed Nuclei (%),[8],11%
same,Population Tubulin-Different-Phenotype (%),[8],22%
same,Total Cell Count,[8],434
same,Population Apoptotic (%),[9],29%
same,Population Fragmented Nuclei (%),[9],11%
same,Population Healthy Nuclei (%),[9],81%
same,Population Hoechst High Intensity Objects (%),[9],3%
same,Population Membrane Permeable-Phenotype (%),[9],0%
same,Population Mitochondria Different-Phenotype (%),[9],21%
same,Population Mitotic Cells (%),[9],70%
same,Population Normal (%),[9],96%
same,Population Pyknosed Nuclei (%),[9],7%
same,Population Tubulin-Different-Phenotype (%),[9],15%
same,Total Cell Count,[9],958
same,Population Apoptotic (%),[10],23%
same,Population Fragmented Nuclei (%),[10],9%
same,Population Healthy Nuclei (%),[10],84%
same,Population Hoechst High Intensity Objects (%),[10],2%
same,Population Membrane Permeable-Phenotype (%),[10],1%
same,Population Mitochondria Different-Phenotype (%),[10],19%
same,Population Mitotic Cells (%),[10],76%
same,Population Normal (%),[10],97%
same,Population Pyknosed Nuclei (%),[10],6%
same,Population Tubulin-Different-Phenotype (%),[10],8%
same,Total Cell Count,[10],705
same,Population Apoptotic (%),[11],25%
same,Population Fragmented Nuclei (%),[11],15%
same,Population Healthy Nuclei (%),[11],75%
same,Population Hoechst High Intensity Objects (%),[11],1%
same,Population Membrane Permeable-Phenotype (%),[11],0%
same,Population Mitochondria Different-Phenotype (%),[11],21%
same,Population Mitotic Cells (%),[11],75%
same,Population Normal (%),[11],98%
same,Population Pyknosed Nuclei (%),[11],9%
same,Population Tubulin-Different-Phenotype (%),[11],15%
same,Total Cell Count,[11],473
same,Population Apoptotic (%),[12],46%
same,Population Fragmented Nuclei (%),[12],12%
same,Population Healthy Nuclei (%),[12],80%
same,Population Hoechst High Intensity Objects (%),[12],3%
same,Population Mitochondria Different-Phenotype (%),[12],26%
same,Population Mitotic Cells (%),[12],53%
same,Population Normal (%),[12],96%
same,Population Pyknosed Nuclei (%),[12],6%
same,Total Cell Count,[12],684
